Results pooled from the literature.
Each line is one published result; the experiments were not run side by side.
Target: Mitogen-activated protein kinase 10 (MAPK10, Homo sapiens, UniProt P53779)

Compound	effect on	action	method	tested at	endpoint	value
CNC(=O)c1cc(Oc2ccc(NC(=O)Nc3ccc(Cl)c(C(F)(F)F)c3)cc2)ccn1	enzyme activity	inhibitor	–	0.3 µM	inhibition	9%
COc1cc2ncnc(Nc3ccc(Oc4ccccc4)cc3C)c2cc1OC	enzyme activity	inhibitor	–	1 µM	inhibition	5%
O=C1Nc2ccc(Cl)cc2C1=Cc1cc(Cl)c(O)c(Cl)c1	cell-free assay	–	–	0.5 µM	remaining signal	98.8%
CC(C)(O)[C@H]1CC[C@H](Nc2ccc3ncc(-c4cccc(C(F)(F)F)c4)n3n2)CC1	enzyme activity	inhibitor	–	1 µM	remaining activity	107%
COc1cc(Nc2cnc(C#N)c(O[C@H](C)CN(C)C)n2)ncc1-c1cnn(C)c1	enzyme activity	inhibitor	radiometric	10 µM	remaining activity	97%
COc1cc(-c2cc(-c3ccc(N4CCNCC4)cc3)cnc2C)cc(OC)c1OC	enzyme activity	inhibitor	–	0.1 µM	inhibition	1%
CCOc1cc(-c2nncn2C)ccc1Nc1ncc2cc(C)nc(NCC(C)(C)C)c2n1	enzyme activity	inhibitor	FRET	1 µM	inhibition	80%
Nc1ncnc2occ(-c3ccc(NC(=O)Nc4cc(C(F)(F)F)ccc4F)cc3)c12	cell-free assay	inhibitor	–	20 µM	remaining signal	1.3%
CN(C)CC#Cc1ccc(OCCCc2sc(N3CCc4cccc(C(=O)Nc5nc6ccccc6s5)c4C3)nc2C(=O)O)c(F)c1	cell-free assay	–	competition with immobilised ligand	1 µM	remaining binding	71%
Oc1cccc(-c2nc(N3CCOCC3)c3oc4ncccc4c3n2)c1	enzyme activity	inhibitor	–	10 µM	remaining activity	101%
Nc1ncnc2c1ncn2[C@@H]1O[C@H](COP(=O)(O)OP(=O)(O)OP(=O)(O)O)[C@@H](O)[C@H]1O	thermal stability	–	DSF	2 µM	ΔTm	~4.6 °C
O=C(Nc1cccnn1)N1CCC(=Cc2cccc(Oc3ccc(C(F)(F)F)cn3)c2)CC1	cell-free assay	–	competition with immobilised ligand	1 µM	remaining binding	100%
COc1cc(Cl)c(C(=O)N[C@@H](CN[C@H]2CC[C@@H](N)CC2)Cc2ccc(C#N)cc2)cc1-c1ccc(CN[C@H](C)c2ccc(C)cc2)o1	enzyme activity	inhibitor	–	1 µM	remaining activity	93%
CCS(=O)(=O)c1cc2cc(C[C@@](O)(CC(C)(C)c3ccc(F)cc3C(N)=O)C(F)(F)F)[nH]c2cn1	cell-free assay	–	competition with immobilised ligand	1 µM	remaining binding	100%
CC/C(=N\NC(=O)NCc1cccc(O)c1)c1ccc(O)c(C)c1O	enzyme activity	inhibitor	–	0.1 µM	inhibition	-5%
Clc1ccc(Nc2nnc(Cc3ccncc3)c3ccccc23)cc1	cell-free assay	–	–	0.5 µM	remaining signal	116%
C[C@H](c1ccnc(Nc2nc3ccc(-c4cc(N(C)C)ncn4)cc3[nH]2)c1)N1CCN(C(=O)CC(F)(F)F)CC1	cell-free assay	–	competition with immobilised ligand	0.1 µM	remaining binding	81%
FC(F)(F)Oc1cccc(-c2cnc3ccc(-c4ccncc4)nn23)c1	enzyme activity	inhibitor	radiometric	1 µM	activity vs control	85%
CS(=O)(=O)c1cc(C2(NC(=O)c3cncc4c3cnn4-c3ccc(F)cc3)CC2)ccn1	cell-free assay	–	competition with immobilised ligand	1 µM	remaining binding	100%
CCCS(=O)(=O)Nc1ccc(F)c(C(=O)c2c[nH]c3ncc(-c4ccc(Cl)cc4)cc23)c1F	enzyme activity	inhibitor	–	1 µM	inhibition	< 10%
O=C(NC[C@@H]1[C@H]2CN(C(=O)OCc3cc(C(F)(F)F)cc(C(F)(F)F)c3)C[C@@H]12)c1ccc2[nH]nnc2c1	cell-free assay	–	competition with immobilised ligand	1 µM	remaining binding	90%
Cc1cc(NC(=O)c2cccc3cc(-c4cccc5[nH]nc(N)c45)ccc23)ccc1F	enzyme activity	inhibitor	–	0.1 µM	activity vs control	102%
CC(=O)N1CCC(c2ccc(C(=O)NC3=NCCN3)cc2C(F)(F)F)CC1	cell-free assay	–	competition with immobilised ligand	1 µM	remaining binding	100%
CC(C)(C)c1nc2c(s1)c1nc(N)ncc1c1ccc(NS(=O)(=O)c3c(F)cccc3F)c(F)c12	enzyme activity	inhibitor	radiometric	1 µM	remaining activity	70%
